Activity calls are given as the source filed them. No cut-off for these calls is given here.
Assays:
[1] = target: T1, Extracellular calcium-sensing receptor (Homo sapiens, UniProt P41180); experiment: Positive allosteric modulation of human CaSR expressed in CHO cells assessed as increase in intracellular calcium level after 5 hrs by luciferase reporter gene assay; assay type: functional, cell-based
T1 sequence (P41180 whole entry): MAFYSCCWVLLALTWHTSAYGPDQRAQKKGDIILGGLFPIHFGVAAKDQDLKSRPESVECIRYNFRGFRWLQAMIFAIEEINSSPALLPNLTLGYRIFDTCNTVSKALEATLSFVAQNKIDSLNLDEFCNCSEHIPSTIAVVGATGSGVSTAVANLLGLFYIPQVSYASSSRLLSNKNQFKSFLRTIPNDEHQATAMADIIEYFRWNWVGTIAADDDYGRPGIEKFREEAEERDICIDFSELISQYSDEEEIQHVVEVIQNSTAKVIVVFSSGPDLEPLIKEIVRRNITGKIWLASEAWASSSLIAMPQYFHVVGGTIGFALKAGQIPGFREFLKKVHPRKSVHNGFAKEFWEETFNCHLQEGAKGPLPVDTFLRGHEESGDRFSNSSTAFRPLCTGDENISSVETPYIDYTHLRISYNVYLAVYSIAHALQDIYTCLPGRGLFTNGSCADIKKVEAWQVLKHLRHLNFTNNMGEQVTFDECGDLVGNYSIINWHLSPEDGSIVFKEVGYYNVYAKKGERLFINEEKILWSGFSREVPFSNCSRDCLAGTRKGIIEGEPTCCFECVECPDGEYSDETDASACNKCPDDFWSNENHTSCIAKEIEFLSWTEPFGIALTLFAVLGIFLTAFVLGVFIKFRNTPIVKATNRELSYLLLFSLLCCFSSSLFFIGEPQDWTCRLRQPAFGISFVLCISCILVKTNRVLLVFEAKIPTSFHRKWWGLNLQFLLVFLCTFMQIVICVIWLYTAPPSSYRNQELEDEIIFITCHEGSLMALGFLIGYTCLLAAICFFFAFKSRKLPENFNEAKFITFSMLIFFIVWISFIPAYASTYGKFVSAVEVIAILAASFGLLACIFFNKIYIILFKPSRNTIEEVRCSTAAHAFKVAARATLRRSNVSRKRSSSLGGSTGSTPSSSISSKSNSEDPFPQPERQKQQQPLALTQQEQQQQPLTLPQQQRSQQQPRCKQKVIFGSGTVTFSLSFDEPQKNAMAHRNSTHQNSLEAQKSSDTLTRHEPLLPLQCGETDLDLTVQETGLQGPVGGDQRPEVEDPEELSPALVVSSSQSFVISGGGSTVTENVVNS
Summary of the method: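 CHO cells stably transfected with human CaSR and a luciferase reporter (clone ET8-5-5) were seeded at 50K/well, grown 24 h, then serum-starved overnight. Cells were exposed for 5 h at 37 °C to compound dilutions crossed with a CaCl2 range, in HEPES pH 7.4 buffer with 0.3 mM CaCl2 baseline. Luminescence was read. EC50 was taken at 2 mM calcium, n ≥ 1.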

Rattus norvegicus [2] = experiment: Antihyperparathyroidism activity in Sprague-Dawley rat chronic renal failure model assessed as decrease in serum PTH level at 10 mg/kg, po after 2 hrs relative to vehicle-treated control; assay type: functional; design: scale not given: the % may be the effect or the level left
Summary of the method: (§1)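 One week later each received one oral gavage of 10 mg/kg in 0.5% methylcellulose (5 mL/kg), or vehicle alone. Rats were fasted 24 h before decapitation at 2, 6 or 24 h. Serum PTH was measured by rat IRMA, and Ca and P by chemistry analyzer. n = 9–12, ANOVA/t-test against CRF vehicle.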

[3] = Aqueous solubility of the compound at pH 2; assay type: physicochemical
Summary of the method: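 Aqueous solubility measured at pH 2.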

[4] = Metabolic stability in serum (unknown origin) at pH 2 to 12; assay type: ADME
[5] = Volume of distribution in Sprague-Dawley rat chronic renal failure model at 0.3 mg/kg, iv; assay type: ADME, organism-based; design: dose 0.3 mg/kg, route intravenous; details: in vivo
Summary of the method: (§2)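 Single intravenous dose of 0.3 mg/kg given to chronic renal failure rats. AUC, Cmax, clearance, volume of distribution and half-life were derived from the plasma exposure.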

Rattus norvegicus [6] = experiment: Clearance in Sprague-Dawley rat at 0.3 mg/kg, iv; assay type: ADME, organism-based; design: dose 0.3 mg/kg, route intravenous; details: in vivo
Rattus norvegicus [7] = experiment: Toxicity in Sprague-Dawley rat chronic renal failure model assessed as decrease in serum calcium level at 10 mg/kg, po after 24 hrs; assay type: organism-based; design: dose 10 mg/kg, route oral; details: in vivo; summary of the method: as §1
Rattus norvegicus [8] = experiment: Antihyperparathyroidism activity in Sprague-Dawley rat chronic renal failure model assessed as decrease in serum PTH level at 10 mg/kg, po after 24 hrs relative to vehicle-treated control; assay type: functional; design: scale not given: the % may be the effect or the level left; summary of the method: as §1
Rattus norvegicus [9] = experiment: Antihyperparathyroidism activity in Sprague-Dawley rat chronic renal failure model assessed as decrease in serum PTH level at 10 mg/kg, po after 6 hrs relative to vehicle-treated control; assay type: functional; design: scale not given: the % may be the effect or the level left; summary of the method: as §1
Rattus norvegicus [10] = experiment: Antihyperparathyroidism activity in Sprague-Dawley rat chronic renal failure model assessed as […] at 30 mg/kg/day, po administered for 2 months measured 24 hrs post last dose relative to vehicle-treated control; assay type: functional
Summary of the method: (§3)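 Male Sprague–Dawley rats with 5/6 nephrectomy were dosed orally once daily at 10 or 30 mg/kg/day in 0.5% methylcellulose (5 mL/kg), or given vehicle. Dosing ran about 2 months, starting after a post-surgery untreated period. Rats were fasted and killed by decapitation 24 h after the last dose. Serum PTH was measured by rat IRMA and Ca by chemistry analyzer. n = 6–10, compared with CRF vehicle.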

[11] = Half life in Sprague-Dawley rat chronic renal failure model at 0.3 mg/kg, iv; assay type: ADME, organism-based; design: dose 0.3 mg/kg, route intravenous; details: in vivo; summary of the method: as §2
Rattus norvegicus [12] = experiment: Toxicity in Sprague-Dawley rat chronic renal failure model assessed as side effects at 10 to 30 mg/kg/day, po administered for 2 months measured 24 hrs post last dose; assay type: organism-based; design: route oral; details: in vivo
Summary of the method: (§4)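 After an untreated interval, they were gavaged once daily with the dihydrochloride salt in 0.5% methylcellulose, or with vehicle at 5 mL/kg. Mortality and side effects were monitored during treatment. Rats were fasted 24 h, then decapitated, and the aorta was examined histologically for calcification.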

[13] = Clearance in Sprague-Dawley rat chronic renal failure model at 0.3 mg/kg, iv; assay type: ADME, organism-based; design: dose 0.3 mg/kg, route intravenous; details: in vivo; summary of the method: as §2
[14] = Cmax in Sprague-Dawley rat chronic renal failure model at 0.3 mg/kg, iv; assay type: ADME, organism-based; design: dose 0.3 mg/kg, route intravenous; details: in vivo; summary of the method: as §2
Rattus norvegicus [15] = experiment: Toxicity in Sprague-Dawley rat chronic renal failure model assessed as decrease in serum calcium level at 10 mg/kg/day, po administered for 2 months measured 24 hrs post last dose (reference value: 4%); assay type: organism-based; design: route oral; scale not given: the % may be the effect or the level left; details: in vivo, 30 mg/kg, in the assay text read “at 30 mg/kg/day” for “at 10 mg/kg/day”; summary of the method: as §3
[16] = Metabolic stability in intestinal fluid (unknown origin) at pH 2 to 12; assay type: ADME; details: simulated gi fluid
Rattus norvegicus [17] = experiment: Toxicity in Sprague-Dawley rat chronic renal failure model assessed as aortic calcification at 10 to 30 mg/kg/day, po administered for 2 months measured 24 hrs post last dose by histological analysis; assay type: organism-based, Aorta; design: route oral; details: in vivo; summary of the method: as §4
Rattus norvegicus [18] = experiment: Toxicity in Sprague-Dawley rat chronic renal failure model assessed as mortality at 10 to 30 mg/kg/day, po administered for 2 months measured 24 hrs post last dose; assay type: organism-based; design: route oral; details: in vivo; summary of the method: as §4
Rattus norvegicus [19] = experiment: Toxicity in Sprague-Dawley rat chronic renal failure model assessed as decrease in serum calcium level at 10 mg/kg/day, po administered for 2 months measured 24 hrs post last dose relative to vehicle-treated control; assay type: organism-based; design: route oral; details: in vivo; summary of the method: as §3
[20] = AUC in Sprague-Dawley rat chronic renal failure model at 0.3 mg/kg, iv; assay type: ADME, organism-based; design: dose 0.3 mg/kg, route intravenous; details: in vivo; summary of the method: as §2
Rattus norvegicus [21] = experiment: Antihyperparathyroidism activity in Sprague-Dawley rat chronic renal failure model assessed as […] at 10 mg/kg/day, po administered for 2 months measured 24 hrs post last dose relative to vehicle-treated control; assay type: functional; summary of the method: as §3
Rattus norvegicus [22] = experiment: Antihyperparathyroidism activity in Sprague-Dawley rat chronic renal failure model assessed as increase in serum phosphorus level at 10 mg/kg, po after 24 hrs; assay type: functional, organism-based; design: dose 10 mg/kg; summary of the method: as §1
[23] = target: T2, Extracellular calcium-sensing receptor (Homo sapiens) (UniProt P41180); experiment: Ratio of R-568 EC50 to compound EC50 for positive allosteric modulation of human CaSR
T2 sequence (whole entry): T1 sequence (P41180 whole entry)

Salmonella typhimurium = experiment: Genotoxicity in Salmonella typhimurium at 10 uM by Ames test; assay type: toxicity, organism-based; details: salmonella enterica subsp. enterica serovar typhimurium
[24] = target: Voltage-gated inwardly rectifying potassium channel KCNH2 (Homo sapiens, UniProt Q12809); experiment: Inhibition of human ERG at 10 uM
Sequence of Voltage-gated inwardly rectifying potassium channel KCNH2 (Q12809 whole entry): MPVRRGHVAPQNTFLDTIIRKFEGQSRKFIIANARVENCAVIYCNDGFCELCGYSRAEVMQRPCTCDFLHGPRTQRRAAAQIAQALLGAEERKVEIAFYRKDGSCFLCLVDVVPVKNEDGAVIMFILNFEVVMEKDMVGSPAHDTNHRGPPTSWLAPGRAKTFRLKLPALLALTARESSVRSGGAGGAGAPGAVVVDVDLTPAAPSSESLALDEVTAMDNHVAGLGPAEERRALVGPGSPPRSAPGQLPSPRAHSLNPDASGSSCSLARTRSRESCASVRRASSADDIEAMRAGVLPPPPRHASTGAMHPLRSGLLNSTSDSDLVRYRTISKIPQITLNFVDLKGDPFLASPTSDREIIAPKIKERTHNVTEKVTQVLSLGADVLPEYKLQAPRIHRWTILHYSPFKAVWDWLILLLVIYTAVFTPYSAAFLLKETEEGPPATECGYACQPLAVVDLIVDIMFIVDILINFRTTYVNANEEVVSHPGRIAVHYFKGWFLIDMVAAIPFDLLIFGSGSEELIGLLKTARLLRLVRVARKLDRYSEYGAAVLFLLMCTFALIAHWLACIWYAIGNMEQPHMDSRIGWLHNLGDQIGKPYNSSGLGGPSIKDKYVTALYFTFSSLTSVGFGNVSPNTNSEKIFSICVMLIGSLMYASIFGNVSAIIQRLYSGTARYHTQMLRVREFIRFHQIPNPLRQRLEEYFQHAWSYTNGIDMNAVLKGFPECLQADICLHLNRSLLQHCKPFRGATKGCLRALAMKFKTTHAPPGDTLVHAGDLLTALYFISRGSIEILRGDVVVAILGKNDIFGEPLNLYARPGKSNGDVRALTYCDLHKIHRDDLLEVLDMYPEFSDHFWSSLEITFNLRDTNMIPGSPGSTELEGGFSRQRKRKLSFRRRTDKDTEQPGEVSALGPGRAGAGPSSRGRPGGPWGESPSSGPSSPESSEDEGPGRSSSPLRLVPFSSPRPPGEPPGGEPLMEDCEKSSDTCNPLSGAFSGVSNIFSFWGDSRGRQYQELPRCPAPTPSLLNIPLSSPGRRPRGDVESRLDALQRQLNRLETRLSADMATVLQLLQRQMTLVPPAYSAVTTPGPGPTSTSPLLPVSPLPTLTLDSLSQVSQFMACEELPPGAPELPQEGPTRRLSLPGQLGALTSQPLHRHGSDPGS

| Compound | EC50 [1] | other results |
| --- | --- | --- |
| O=C(Nc1nc2ccc(F)cc2s1)N(CCC(c1ccccc1)c1ccccc1)CCN1CCOCC1 | 200 nM | – |
| O=C(Nc1nc2ccc(OC(F)(F)F)cc2s1)N(CCC(c1ccccc1)c1ccccc1)CCN1CCOCC1 | 90 nM | – |
| COc1cc(C)nc(NC(=O)N(CCC(c2ccccc2)c2ccccc2)CCN2CCOCC2)n1 | 400 nM | – |
| CCOC(=O)c1ccc2nc(NC(=O)N(CCC(c3ccccc3)c3ccccc3)CCN3CCOCC3)sc2c1 | 200 nM | – |
| Cc1cc(NC(=O)N(CCC(c2ccccc2)c2ccccc2)CCN2CCOCC2)no1 | 200 nM | – |
| O=C(O)c1ccc2nc(NC(=O)N(CCC(c3ccccc3)c3ccccc3)CCN3CCOCC3)sc2c1 | 100 nM | – |
| Cl.Cl.O=C(Nc1nc2ccccc2s1)N(CCC(c1ccccc1)c1ccccc1)CCN1CCOCC1 | – | Activity (Rattus norvegicus [2]): 95%; solubility [3]: 300 µg/mL; Stability [4]: Stable; Vd [5]: 5.17 L/kg; clearance (Rattus norvegicus [6]): 4.96 L/h/kg; Activity (Rattus norvegicus [7]): Non-toxic; Activity (Rattus norvegicus [8]): -49%; Activity (Rattus norvegicus [9]): -75%; Activity (Rattus norvegicus [10]): -88%; half-life [11]: 404 min; Activity (Rattus norvegicus [12]): Non-toxic; clearance [13]: 30.8 mL/min/kg; Cmax [14]: 546 ng/mL; Activity (Rattus norvegicus [15]): 9%; Stability [16]: Stable; Activity (Rattus norvegicus [17]): Non-toxic; Activity (Rattus norvegicus [18]): Non-toxic; Activity (Rattus norvegicus [19]): Non-toxic; AUC [20]: 162 ng·h/mL; Activity (Rattus norvegicus [21]): -76% |
| O=C(Nc1cnccn1)N(CCC(c1ccccc1)c1ccccc1)CCN1CCOCC1 | 450 nM | – |
| CN(C)CCNC(=O)c1ccc2nc(NC(=O)N(CCC(c3ccccc3)c3ccccc3)CCN3CCOCC3)sc2c1 | 200 nM | – |
| O=C(Nc1nccc(-c2nccs2)n1)N(CCC(c1ccccc1)c1ccccc1)CCN1CCOCC1 | 200 nM | – |
| O=C(Nc1nc2ccccc2s1)N(CCC(c1ccccc1)c1ccccc1)CCN1CCOCC1 [listing 1 of 2 here] | – | Activity (Rattus norvegicus [22]): Active; Ratio EC50 [23]: 4 |
| COC(=O)c1sccc1NC(=O)N(CCC(c1ccccc1)c1ccccc1)CCN1CCOCC1 | 400 nM | – |
| CS(=O)(=O)c1ccc2nc(NC(=O)N(CCC(c3ccccc3)c3ccccc3)CCN3CCOCC3)sc2c1 | 80 nM | – |
| O=C(Nc1nc2ccccc2s1)N(CCC(c1ccccc1)c1ccccc1)CCN1CCOCC1 [listing 2 of 2 here] | 20 nM | Activity (Salmonella typhimurium): Non-toxic; inhibition (INH) [24]: Active |
| O=C(Nc1cccnc1)N(CCC(c1ccccc1)c1ccccc1)CCN1CCOCC1 | 1000 nM | – |
| O=C(Nc1nc2ccccc2n1Cc1ccccc1)N(CCC(c1ccccc1)c1ccccc1)CCN1CCOCC1 | 300 nM | – |

| Compound | EC50 [1] | other results |
| --- | --- | --- |
| O=C(Nc1nc2ccccc2[nH]1)N(CCC(c1ccccc1)c1ccccc1)CCN1CCOCC1 | 60 nM | – |
| O=C(Nc1nc2ccc(Cl)cc2s1)N(CCC(c1ccccc1)c1ccccc1)CCN1CCOCC1 | 60 nM | – |
| CS(=O)(=O)Nc1ccc2sc(NC(=O)N(CCC(c3ccccc3)c3ccccc3)CCN3CCOCC3)nc2c1 | 30 nM | – |
| O=C(Nc1nc2c(Cl)cccc2s1)N(CCC(c1ccccc1)c1ccccc1)CCN1CCOCC1 | 20 nM | – |
| Cc1noc(NC(=O)N(CCC(c2ccccc2)c2ccccc2)CCN2CCOCC2)c1C | 1700 nM | – |
| CCOc1ccc2nc(NC(=O)N(CCC(c3ccccc3)c3ccccc3)CCN3CCOCC3)sc2c1 | 1000 nM | – |
| Cc1cccc2sc(NC(=O)N(CCC(c3ccccc3)c3ccccc3)CCN3CCOCC3)nc12 | 600 nM | – |
| O=C(Nc1nc2cc(Cl)ccc2o1)N(CCC(c1ccccc1)c1ccccc1)CCN1CCOCC1 | 80 nM | – |
| O=C(Nc1nc2ccc(CO)cc2s1)N(CCC(c1ccccc1)c1ccccc1)CCN1CCOCC1 | 80 nM | – |
| COc1ccc2nc(NC(=O)N(CCC(c3ccccc3)c3ccccc3)CCN3CCOCC3)sc2c1 | 40 nM | – |
| Cc1ccc2nc(NC(=O)N(CCC(c3ccccc3)c3ccccc3)CCN3CCOCC3)sc2c1 | 30 nM | – |
| Cn1c(NC(=O)N(CCC(c2ccccc2)c2ccccc2)CCN2CCOCC2)nc2ccccc21 | 150 nM | – |
| Cc1cc(C)nc(NC(=O)N(CCC(c2ccccc2)c2ccccc2)CCN2CCOCC2)c1 | 80 nM | – |
| COc1cccc2sc(NC(=O)N(CCC(c3ccccc3)c3ccccc3)CCN3CCOCC3)nc12 | 30 nM | – |
| CS(=O)(=O)Nc1ccc2nc(NC(=O)N(CCC(c3ccccc3)c3ccccc3)CCN3CCOCC3)sc2c1 | 30 nM | – |
| O=C(Nc1nccs1)N(CCC(c1ccccc1)c1ccccc1)CCN1CCOCC1 | 300 nM | – |

— ChEMBL document CHEMBL2375300, “New potent calcimimetics: II. Discovery of benzothiazole trisubstituted ureas” (Bioorg Med Chem Lett, 2013)
